Measurements as given in ChEMBL document CHEMBL4049424, “Hydroxypyridinone and 5-Aminolaevulinic Acid Conjugates for Photodynamic Therapy” (J Med Chem, 2017).

What was measured:
[1] = Drug metabolism in human KB cells assessed as protoporphyrin 9 formation at 500 uM preincubated for 1 hr at 4 degC followed by compound washout and subsequent incubation for 4 hrs at 37 degC by fluorescence spectrometer; assay type: ADME, cell-based
Procedure, shortened: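 KB cells exposed 1 h to 500 μM prodrug in clear medium at either 4 °C or 37 °C, plates foil-wrapped. Compound then removed, PBS rinse, fresh medium, both plates 4 h at 37 °C. PpIX read in wells at 405/635 nm after subtracting untreated wells.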

KB [2] = assay: Dark toxicity against human KB cells assessed as cell survival at 100 uM after 24 hrs by MTT assay; assay type: cell-based
MCF7 = assay: Phototoxicity in human MCF7 cells assessed as reduction in cell viability preincubated for 4 hrs followed by irradiation with blue light at 2.5 J/cm2 and subsequent incubation for 18 hrs measured after 24 hrs post treatment by MTT assay; assay type: functional; settings: for CC50: MCF7, light or radiation study, read-out: LD50 (the source's name)
Procedure, shortened: (§1)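 Cells seeded ~5 × 10^4 per well, grown 48 h, washed with PBS, then 4 h with compound (five concentrations within 1–100 μM, triplicate, three untreated control wells per plate). Irradiated with blue light, peak ~420 nm, 2.5 J/cm². Medium replaced, cells kept a further 18 h. MTT read at A570 24 h after treatment; survival expressed as percentage of control. LD50 taken from two sets of experiments.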

KB [3] = assay: Dark toxicity against human KB cells at 200 uM preincubated for 4 hrs followed by compound washout measured after 24 hrs by MTT assay; assay type: cell-based
Procedure, shortened: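 Dark toxicity in KB cells: 200 μM compound for 4 h with no light, removed, cells kept 24 h. Viability by MTT (2 h, A570 after DMSO solubilisation), given as % of untreated controls. Triplicate.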

KB [4] = assay: Phototoxicity in human KB cells assessed as reduction in cell viability preincubated for 4 hrs followed by irradiation with blue light at 2.5 J/cm2 and subsequent incubation for 18 hrs measured after 24 hrs post treatment by MTT assay; assay type: functional; settings: for CC50: light or radiation study, read-out: LD50 (the source's name); procedure, shortened: as §1
MCF7R = assay: Phototoxicity in human doxorubicin resistant MCF7/R cells assessed as reduction in cell viability preincubated for 4 hrs followed by irradiation with blue light at 2.5 J/cm2 and subsequent incubation for 18 hrs measured after 24 hrs post treatment by MTT assay; assay type: functional; settings: for CC50: light or radiation study, read-out: LD50 (the source's name); procedure, shortened: as §1
CNE-2 [5] = assay: Phototoxicity in human CNE2 cells assessed as reduction in cell viability preincubated for 4 hrs followed by irradiation with 6 J/cm2 light dose measured after 24 hrs by MTT assay; assay type: functional
[6] = Drug metabolism in human doxorubicin resistant MCF7/R cells assessed as formation of protoporphyrin 9 at 100 uM after 6 hrs by fluorescence spectrometer; assay type: ADME, cell-based; settings: mcf7r
Procedure, shortened: (§2)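 MCF-7R monolayers exposed 6 h at 37 °C to ALA, conjugates or ALA hexyl/octyl esters at 1–100 μM in serum-free medium. PpIX emission at 635 nm (405 nm excitation; spectra 600–750 nm) read in wells. Untreated controls subtracted; mean of triplicates in arbitrary units.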

[7] = Drug metabolism in human KB cells assessed as formation of protoporphyrin 9 preincubated for 2 hrs followed by compound washout measured after 24 hrs by HPLC-based fluorescence analysis; assay type: ADME, cell-based
Procedure, shortened: (§3)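 Cells given ALA or conjugate for 2 h at 37 °C, then fresh medium without compound. At 24 h, lysed in CelLytic (15 min, room temperature), scraped and spun 1800g for 10 min. Supernatant PpIX read by fluorescence at 405/635 nm and normalised per mg protein (BCA). Untreated blanks subtracted.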

[8] = Drug metabolism in human doxorubicin resistant MCF7/R cells assessed as formation of protoporphyrin 9 preincubated for 2 hrs followed by compound washout measured after 24 hrs by HPLC-based fluorescence analysis; assay type: ADME, cell-based; settings: mcf7r; procedure, shortened: as §3
[9] = Drug metabolism in human KB cells assessed as formation of protoporphyrin 9 after 2 to 24 hrs by fluorescence spectrometer; assay type: ADME, cell-based
Procedure, shortened: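 KB monolayers (48 h after seeding ~5×10^4/well) washed, then given prodrug or ALA at 50 μM in serum-free medium at 37 °C. PpIX fluorescence read in wells at 2, 4, 6 and 24 h, excitation 405 nm, emission 635 nm. Untreated wells subtracted for autofluorescence; mean intensity in arbitrary units, triplicate.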

[10] = Drug metabolism in human KB cells assessed as formation of protoporphyrin 9 at 100 uM after 6 to 24 hrs by fluorescence spectrometer; assay type: ADME, cell-based
Procedure, shortened: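 Time course in KB cells at 37 °C after 100 μM conjugate, ALA, or 1:1 ALA + HPO mixture in serum-free medium. Well PpIX fluorescence read at 405 nm excitation / 635 nm emission, control autofluorescence subtracted, triplicate means.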

[11] = Drug metabolism in human doxorubicin resistant MCF7/R cells assessed as formation of protoporphyrin 9 at 100 uM after 6 hrs by fluorescence spectrometer relative to ALA; assay type: ADME, cell-based; settings: mcf7r; procedure, shortened: as §2
[12] = Drug metabolism in mouse PAM212 cells assessed as formation of protoporphyrin 9 at 0.01 mM after 6 hrs by fluorescence spectrometer relative to ALA; assay type: ADME, cell-based; settings: pam212, 6 h, 10 µM
CNE-2 [13] = assay: Potency index, ratio of ALA LD80 to test compound LD80 for phototoxicity against human CNE2 cells; assay type: functional
CNE-2 [14] = assay: Phototoxicity in human CNE2 cells assessed as reduction in cell viability preincubated for 4 hrs followed by irradiation with 4 J/cm2 light dose measured after 24 hrs by MTT assay; assay type: functional
[15] = Dark toxicity against human KB cells assessed as cell survival at 100 uM after 4 hrs by MTT assay; assay type: cell-based; settings: read-out: Survival
Procedure, shortened: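 Cells seeded ~5 × 10^4 per well, grown 48 h, washed with PBS, then exposed to compound in medium for 4 h without irradiation. Incubation then continued for 24 h after prodrug removal. Viability by MTT (1 mg/mL, 2 h), formazan dissolved in DMSO, A570, expressed as percentage of untreated control wells on the same plate. Triplicate.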

KB [16] = assay: Dark toxicity against human KB cells preincubated for 4 hrs followed by compound washout measured after 24 hrs by MTT assay; assay type: cell-based
Procedure, shortened: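 KB cells seeded ~5×10^4/well, grown 48 h, PBS-washed, then exposed to compound for 4 h without irradiation. Medium replaced and cells kept a further ~24 h. Survival by MTT (1 mg/mL in EMEM, 2 h), formazan dissolved in DMSO, A570, expressed as % of untreated control wells. Triplicate wells.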

Compound | Drug metabolism [1] | Activity (KB [2]) | Activity (MCF7) | CC50 (MCF7) [µM] | Activity (KB [3]) | Activity (KB [4]) | CC50 (KB [4]) [µM] | Activity (MCF7R) | CC50 (MCF7R) [µM] | Drug metabolism [9] | also measured
NCC(=O)CCC(=O)O [AMINOLEVULINIC ACID] | Metabolite_Notdetected | Non-Toxic | Dose-dependent effect | 131 | Non-Toxic | Dose-dependent effect | 124 | Dose-dependent effect | 122 |  | LD80 (CNE-2 [5]): 0.75 mM; Drug metabolism [6]: Metabolite_Detected
CCc1c(O)c(=O)ccn1CCOCCOCCOC(=O)CCC(=O)CN.Cl | Metabolite_Detected | Non-Toxic | Dose-dependent effect | 15.8 | Non-Toxic | Dose-dependent effect | 19.6 | Dose-dependent effect | 11.3 | Metabolite_Detected | Drug metabolism [7]: Metabolite_Detected; Drug metabolism [8]: Metabolite_Detected; Drug metabolism [10]: Metabolite_Detected; fold change (FC) [11]: 20
COC(=O)CCC(=O)CNC(=O)[C@H](Cc1ccccc1)NC(C)=O |  |  |  |  |  |  |  |  |  |  | fold change (FC) [12]: 5
CCCCCCOC(=O)CCC(=O)CN [HEXAMINOLEVULINATE] |  |  | Dose-dependent effect | 9.3 |  | Dose-dependent effect | 2.6 | Dose-dependent effect | 8.4 | Metabolite_Detected | Ratio (CNE-2 [13]): 40; LD80 (CNE-2 [14]): 0.03 mM; viability at 4 h, 100 µM [15]: 9%; Activity (KB [16]): Toxic
